Calls of active or inactive are those of the source. No cut-off for these calls is given here.
Legend:
Plasmodium falciparum [1] = assay: Antimalarial activity against Plasmodium falciparum NF54 late stage ([…]) expressing Pfs16-LUC-GFP assessed as growth inhibition at 20 uM by high content imaging assay relative to control; format: functional; settings: read-out: GI
Plasmodium falciparum [2] = assay: Antimalarial activity against Plasmodium falciparum NF54 early stage (1 to 3) expressing Pfs16-LUC-GFP assessed as growth inhibition at 20 uM by high content imaging assay relative to control; format: functional; settings: read-out: GI
Plasmodium falciparum [3] = assay: Antimalarial activity against Plasmodium falciparum NF54 late stage ([…]) expressing Pfs16-LUC-GFP assessed as growth inhibition by high content imaging assay; format: functional, organism-based
Plasmodium falciparum [4] = assay: Antimalarial activity against schizonts stage of Plasmodium falciparum D10 expressing PEXEL-Nluc infected in human RBC assessed as reduction in invasion at 5 times of EC90 concentration preincubated for 30 mins followed by compound wash out and measured after 24 hrs by luminometric method; format: functional, organism-based
Plasmodium falciparum [5] = assay: Antimalarial activity against Plasmodium falciparum 3D7 incubated for 72 hrs by LDH assay; format: functional, organism-based; settings: 3D7, 72 h
Outline: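 Asexual blood-stage P. falciparum 3D7 parasites were cultured with compound for 72 h, and viability was read by lactate dehydrogenase (LDH) activity.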

Plasmodium falciparum [6] = assay: Antimalarial activity against Plasmodium falciparum NF54 early stage (1 to 3) expressing Pfs16-LUC-GFP assessed as growth inhibition by high content imaging assay; format: functional, organism-based
Plasmodium falciparum [7] = assay: Antimalarial activity against asexual blood stage of Mefloquine-resistant Plasmodium falciparum W2mef assessed as reduction in cell viability after 72 hrs by EtBr staining based flow cytometric analysis; format: functional, organism-based
Plasmodium falciparum [8] = assay: Antimalarial activity against asexual blood stage of chloroquine-resistant Plasmodium falciparum Dd2 assessed as reduction in cell viability after 72 hrs by EtBr staining based flow cytometric analysis; format: functional, organism-based; settings: Dd2, 72 h
Plasmodium knowlesi = assay: Antimalarial activity against asexual blood stage of Plasmodium knowlesi YHI assessed as reduction in cell viability after 48 hrs by EtBr staining based flow cytometric analysis; format: functional, organism-based
Plasmodium falciparum [9] = assay: Antimalarial activity against asexual blood stage of chloroquine-resistant Plasmodium falciparum 7G8 assessed as reduction in cell viability after 72 hrs by EtBr staining based flow cytometric analysis; format: functional, organism-based; settings: 7G8, 72 h
HepG2 = assay: Cytotoxicity against human HePG2 cells assessed as growth inhibition after 48 hrs by Cell Titer-Glo assay; format: cell-based; settings: HepG2, 48 h
Plasmodium falciparum [10] = assay: Antimalarial activity against asexual blood stage of artemisinin-resistant Plasmodium falciparum Cam3.12539T cambodian isolate assessed as reduction in cell viability after 72 hrs by EtBr staining based flow cytometric analysis; format: functional, organism-based; settings: Cam3.12539T cambodian isolat
Plasmodium falciparum [11] = assay: Antimalarial activity against schizonts stage of Plasmodium falciparum D10 expressing GFP infected in human RBC assessed as reduction in ring stage formation at 4 times of EC90 concentration after 6 hrs by flow cytometric analysis; format: functional, organism-based
Plasmodium falciparum [12] = assay: Antimalarial activity against asexual blood stage of Plasmodium falciparum 3D7 assessed as reduction in cell viability after 72 hrs by EtBr staining based flow cytometric analysis; format: functional, organism-based; settings: 3D7, 72 h
Plasmodium falciparum [13] = assay: Antimalarial activity against schizonts stage of Plasmodium falciparum D10 expressing GFP infected in human RBC assessed as reduction in merozoites invade to RBC at 4 times of EC90 concentration after 6 hrs by flow cytometric analysis; format: functional, organism-based
[14] = Intrinsic clearance in mouse liver microsomes at 1 uM in presence of NADPH measured up to 60 mins by LC-MS analysis; format: ADME, Microsome; settings: read-out: CLH
Plasmodium falciparum [15] = assay: Antimalarial activity against asexual blood stages of Plasmodium falciparum 3D7 infected in human RBC by Live cell microscopic method; format: functional, organism-based; settings: 3D7, Erythrocyte
[16] = Selectivity ratio of IC50 for antimalarial activity against asexual blood stage of chloroquine-resistant Plasmodium falciparum 7G8 to IC50 for antimalarial activity against asexual blood stage of Plasmodium falciparum 3D7; format: functional
[17] = Solubility of compound in PBS at pH 6.5 by nephelometric analysis; format: physicochemical

SMILES | EC50 (Plasmodium falciparum [5]) [nM] | EC50 (Plasmodium falciparum [3]) [nM] | EC50 (Plasmodium falciparum [6]) [nM] | EC50 (HepG2) [nM] | other results
C[C@@H](C(=O)N1CC2CC2C1)N1CCN(S(=O)(=O)c2ccc(C(C)(C)C)cc2)CC1 (stereo partly specified) | 130 | > 10000 | > 10000 | > 40000 | inhibition of growth at 20 µM (Plasmodium falciparum [1]): 36%; inhibition of growth at 20 µM (Plasmodium falciparum [2]): 44%; Activity (Plasmodium falciparum [4]): Active; EC50 (Plasmodium falciparum [7]): 60 nM; EC50 (Plasmodium falciparum [8]): 70 nM; EC50 (Plasmodium knowlesi): 140 nM; EC50 (Plasmodium falciparum [9]): 80 nM; EC50 (Plasmodium falciparum [10]): 60 nM; Activity (Plasmodium falciparum [11]): Active; EC50 (Plasmodium falciparum [12]): 30 nM; Activity (Plasmodium falciparum [13]): Active
C[C@@H](C(=O)N1CCC(F)(F)CC1)N1CCN(S(=O)(=O)c2ccc(C(C)(C)C)cc2)CC1 | 200 | > 10000 | > 10000 | > 40000 | inhibition of growth at 20 µM (Plasmodium falciparum [1]): 47%; inhibition of growth at 20 µM (Plasmodium falciparum [2]): 59%; Activity (Plasmodium falciparum [4]): Active; EC50 (Plasmodium falciparum [7]): 90 nM; EC50 (Plasmodium falciparum [8]): 110 nM; EC50 (Plasmodium knowlesi): 260 nM; EC50 (Plasmodium falciparum [9]): 110 nM; EC50 (Plasmodium falciparum [10]): 80 nM; Activity (Plasmodium falciparum [11]): Active; EC50 (Plasmodium falciparum [12]): 50 nM; Activity (Plasmodium falciparum [13]): Active
CCN(CC)CCCC(C)Nc1ccnc2cc(Cl)ccc12 (stereo unspecified) [CHLOROQUINE] | 21000 | > 10000 | 97 | – | inhibition of growth at 20 µM (Plasmodium falciparum [1]): 99%; EC50 (Plasmodium falciparum [7]): 250 nM; EC50 (Plasmodium falciparum [8]): 580 nM; EC50 (Plasmodium knowlesi): 10 nM; EC50 (Plasmodium falciparum [9]): 320 nM; EC50 (Plasmodium falciparum [10]): 560 nM; EC50 (Plasmodium falciparum [12]): 4 nM
C[C@H]1[C@H](OC(=O)CCC(=O)O)O[C@@H]2O[C@@]3(C)CC[C@H]4[C@H](C)CC[C@@H]1[C@@]24OO3 [ARTESUNATE] | 8000 | 24 | 2 | – | –
COc1ccc2nc3cc(Cl)ccc3c(Nc3cc(CN4CCCC4)c(O)c(CN4CCCC4)c3)c2n1 [PYRONARIDINE] | – | 1240 | 53 | – | –
C[C@@H](C(=O)N1CCCCC1)N1CCN(S(=O)(=O)c2ccc(C(C)(C)C)cc2)CC1 | 200 | > 10000 | > 10000 | > 40000 | inhibition of growth at 20 µM (Plasmodium falciparum [1]): 41%; inhibition of growth at 20 µM (Plasmodium falciparum [2]): 49%; Activity (Plasmodium falciparum [4]): Active; Ratio IC50 [16]: 8; EC50 (Plasmodium falciparum [7]): 490 nM; EC50 (Plasmodium falciparum [8]): 860 nM; EC50 (Plasmodium knowlesi): 1300 nM; EC50 (Plasmodium falciparum [9]): 5100 nM; EC50 (Plasmodium falciparum [10]): 1300 nM; Activity (Plasmodium falciparum [11]): Active; EC50 (Plasmodium falciparum [12]): 610 nM; Activity (Plasmodium falciparum [13]): Active
CC(C(=O)N1CCc2ccccc2C1(C)C)N1CCN(S(=O)(=O)c2ccc(C(C)(C)C)cc2)CC1 (stereo unspecified) | 180 | – | – | 31000 | microsomal CLint at 1 µM [14]: > 866 µL/min/mg; solubility kinetic [17]: < 1.6 µM
CC(C(=O)N1CCC(F)(F)CC1)N1CCN(S(=O)(=O)c2ccc(C(C)(C)C)cc2)CC1 (stereo unspecified) | 380 | – | – | > 40000 | –
CC(C(=O)N1CC2CC2C1)N1CCN(S(=O)(=O)c2ccc(C(C)(C)C)cc2)CC1 (stereo unspecified) | 330 | – | – | > 40000 | –
CC(C(=O)N1CCCC1)N1C[C@@H]2C[C@H]1CN2S(=O)(=O)c1ccc(C(C)(C)C)cc1 (mixture of isomers) | > 10000 | – | – | > 40000 | –
CC(C(=O)N1CCCC1)N1[C@@H]2CC[C@H]1CN(S(=O)(=O)c1ccc(C(C)(C)C)cc1)C2 (stereo partly specified) | 920 | – | – | > 40000 | microsomal CLint at 1 µM [14]: 473 µL/min/mg

Continued, in another order:

EC50 (Plasmodium falciparum [5]) [nM] | SMILES | EC50 (Plasmodium falciparum [3]) [nM] | EC50 (Plasmodium falciparum [6]) [nM] | EC50 (HepG2) [nM] | other results
690 | CC(C(=O)N1CCCC1)N1CCN(S(=O)(=O)c2ccc(C(C)(C)C)cc2)CC1 (stereo unspecified) | – | – | > 40000 | CLint scaled at 1 µM [14]: > 2100 mL/min/kg; EC50 (Plasmodium falciparum [15]): 900 nM
> 10000 | CC(C(=O)N1CCCC1)C1CCN(S(=O)(=O)c2ccc(C(C)(C)C)cc2)CC1 (stereo unspecified) | – | – | > 40000 | microsomal CLint at 1 µM [14]: 532 µL/min/mg
6100 | CC(C(=O)N1CCN(C)CC1)N1CCN(S(=O)(=O)c2ccc(C(C)(C)C)cc2)CC1 (stereo unspecified) | – | – | > 40000 | –
1200 | CC(C(=O)N1CCc2ccccc2C1C)N1CCN(S(=O)(=O)c2ccc(C(C)(C)C)cc2)CC1 (stereo unspecified) | – | – | 28000 | –
4300 | CC(C(=O)N1CCCC1)N1C[C@@H]2CN(S(=O)(=O)c3ccc(C(C)(C)C)cc3)C[C@@H]2C1 (stereo partly specified) | – | – | > 40000 | –
9100 | CCC(C)c1ccc(S(=O)(=O)N2CCN(C(C)C(=O)N3CCCC3)CC2)cc1 (stereo unspecified) | – | – | > 40000 | –
2100 | CC(C(=O)N(C)CCc1ccccc1)N1CCN(S(=O)(=O)c2ccc(C(C)(C)C)cc2)CC1 (stereo unspecified) | – | – | 17000 | –
490 | C[C@@H](C(=O)N1CCCC1)N1CCN(S(=O)(=O)c2ccc([Si](C)(C)C)cc2)CC1 | – | – | > 40000 | microsomal CLint at 1 µM [14]: > 866 µL/min/mg
810 | CC(C(=O)N1CCc2ccccc2C12CCCC2)N1CCN(S(=O)(=O)c2ccc(C(C)(C)C)cc2)CC1 (stereo unspecified) | – | – | > 40000 | –

— ChEMBL document CHEMBL4732224, “Structure activity refinement of phenylsulfonyl piperazines as antimalarials that block erythrocytic invasion” (Eur J Med Chem, 2021)
